Measurements reported in ChEMBL document CHEMBL4138301, “Discovery of Tetralones as Potent and Selective Inhibitors of Acyl-CoA:Diacylglycerol Acyltransferase 1” (ACS Med Chem Lett, 2018).
In brackets after ≈: the same amount, converted by molar mass. Blank lines part the entries; values can stand above or below the compound they belong to.

Experiments:
[1] = molecular target: T1, Diacylglycerol O-acyltransferase 1 (Mus musculus) (UniProt Q9Z2A7); experiment: Inhibition of DGAT1 in mouse C2C12 cells at 300 nM using [14C] oleic acid as substrate measured after 20 mins by phosphorimaging method relative to control; format: cell-based
T1 sequence (whole entry): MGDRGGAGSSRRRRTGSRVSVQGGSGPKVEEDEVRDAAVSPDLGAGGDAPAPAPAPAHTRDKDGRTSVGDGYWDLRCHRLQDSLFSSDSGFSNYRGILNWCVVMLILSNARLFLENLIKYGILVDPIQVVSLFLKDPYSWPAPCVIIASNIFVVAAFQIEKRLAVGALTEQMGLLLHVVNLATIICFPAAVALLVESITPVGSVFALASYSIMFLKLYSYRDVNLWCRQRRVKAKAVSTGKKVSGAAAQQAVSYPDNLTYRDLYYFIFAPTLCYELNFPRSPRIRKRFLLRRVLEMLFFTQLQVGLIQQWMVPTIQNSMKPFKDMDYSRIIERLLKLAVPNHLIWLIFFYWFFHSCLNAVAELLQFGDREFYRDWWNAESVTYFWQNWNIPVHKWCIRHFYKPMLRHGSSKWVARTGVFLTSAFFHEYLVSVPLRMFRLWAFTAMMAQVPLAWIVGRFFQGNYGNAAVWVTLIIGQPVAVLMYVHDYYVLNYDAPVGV

[2] = Kinetic solubility of the compound in pION buffer at pH 7.4 measured after 18 hrs; format: physicochemical; details: read-out: Kinetic_solubility
[3] = Oral bioavailability in Sprague-Dawley rat at 2 mg/kg; format: ADME, organism-based; details: in vivo
Summary of the method: (§1)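 Male animals, n = 3 per species: C57BL/6J mouse at 2.2 mg/kg IV and 2.7 mg/kg PO; Sprague–Dawley rat at 1 mg/kg IV and 2 mg/kg PO; Beagle dog at 1.8 mg/kg IV and 5.3 mg/kg PO. Plasma clearance, Vss, IV half-life and oral %F were derived from the plasma profiles.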

[4] = test system: Mus musculus; experiment: In vivo inhibition of DGAT1 in corn oil-induced Swiss albino mouse hypertriglyceridemia model assessed as reduction in plasma triglyceride level at 0.3 mg/kg, po pretreated for 30 mins followed by coil oil challenge measured after 2.5 hrs relative to control; format: functional
Summary of the method: (§2)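 Male Swiss Albino mice were fasted overnight, then dosed orally at 0.03, 0.1, 0.3, 1, 3 or 10 mg/kg. Thirty minutes later they received an oral corn oil bolus of 5 mL/kg.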

[5] = species: Mus musculus; experiment: animal or person; details: Swiss, po
[6] = test system: Escherichia coli; experiment: Mutagenicity in Escherichia coli WP2uvrA in presence of S9 fraction by Ames test; format: toxicity, organism-based
[7] = Plasma clearance in C57BL/6J mouse at 2.2 mg/kg, iv or 2.7 mg/kg, po; format: ADME, organism-based; summary of the method: as §1
[8] = test system: Salmonella typhimurium; experiment: Mutagenicity in Salmonella typhimurium TA1535 in absence of S9 fraction by Ames test; format: toxicity, organism-based; details: salmonella enterica subsp. enterica serovar typhimurium
[9] = test system: Salmonella typhimurium; experiment: Mutagenicity in Salmonella typhimurium TA98 in absence of S9 fraction by Ames test; format: toxicity, organism-based; details: salmonella enterica subsp. enterica serovar typhimurium
[10] = test system: Salmonella typhimurium; experiment: Mutagenicity in Salmonella typhimurium TA100 in absence of S9 fraction by Ames test; format: toxicity, organism-based; details: salmonella enterica subsp. enterica serovar typhimurium
[11] = Half life in Sprague-Dawley rat at 1 mg/kg, iv; format: ADME, organism-based; details: in vivo; summary of the method: as §1
[12] = test system: Salmonella typhimurium; experiment: Mutagenicity in Salmonella typhimurium TA1537 in presence of S9 fraction by Ames test; format: toxicity, organism-based; details: salmonella enterica subsp. enterica serovar typhimurium
[13] = test system: Mus musculus; experiment: In vivo inhibition of DGAT1 in corn oil-induced Swiss albino mouse hypertriglyceridemia model assessed as reduction in plasma triglyceride level at 1 mg/kg, po pretreated for 30 mins followed by coil oil challenge measured after 2.5 hrs relative to control; format: functional; summary of the method: as §2
[14] = Plasma clearance in Sprague-Dawley rat at 1 mg/kg, iv or 2 mg/kg, po; format: ADME, organism-based; summary of the method: as §1
[15] = Half life in Beagle dog at 1.8 mg/kg, iv; format: ADME, organism-based, Canis lupus familiaris; details: in vivo; summary of the method: as §1
[16] = test system: Mus musculus; experiment: In vivo inhibition of DGAT1 in corn oil-induced Swiss albino mouse hypertriglyceridemia model assessed as reduction in plasma triglyceride level at 0.1 mg/kg, po pretreated for 30 mins followed by coil oil challenge measured after 2.5 hrs relative to control; format: functional; summary of the method: as §2
[17] = Volume of distribution at steady state in Sprague-Dawley rat at 1 mg/kg, iv or 2 mg/kg, po; format: ADME, organism-based; details: in vivo, read-out: Vdss
Summary of the method: (§3)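 Male animals, n = 3 per species. Each was given a single intravenous dose and a separate oral dose, at the species-specific levels in the line. Plasma clearance, steady-state volume of distribution, IV half-life and oral bioavailability were derived from these studies.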

[18] = test system: Mus musculus; experiment: In vivo inhibition of DGAT1 in corn oil-induced Swiss albino mouse hypertriglyceridemia model assessed as reduction in plasma triglyceride level at 0.03 mg/kg, po pretreated for 30 mins followed by coil oil challenge measured after 2.5 hrs relative to control; format: functional; summary of the method: as §2
[19] = test system: Salmonella typhimurium; experiment: Mutagenicity in Salmonella typhimurium TA98 in presence of S9 fraction by Ames test; format: toxicity, organism-based; details: salmonella enterica subsp. enterica serovar typhimurium
[20] = test system: Salmonella typhimurium; experiment: Mutagenicity in Salmonella typhimurium TA1537 in absence of S9 fraction by Ames test; format: toxicity, organism-based; details: salmonella enterica subsp. enterica serovar typhimurium
[21] = Plasma clearance in Beagle dog at 1.8 mg/kg, iv or 5.3 mg/kg, po; format: ADME, organism-based, Canis lupus familiaris; summary of the method: as §1
[22] = Volume of distribution at steady state in Beagle dog at 1.8 mg/kg, iv or 5.3 mg/kg, po; format: ADME, organism-based, Canis lupus familiaris; details: in vivo, read-out: Vdss; summary of the method: as §3
[23] = test system: Salmonella typhimurium; experiment: Mutagenicity in Salmonella typhimurium TA100 in presence of S9 fraction by Ames test; format: toxicity, organism-based; details: salmonella enterica subsp. enterica serovar typhimurium
[24] = test system: Escherichia coli; experiment: Mutagenicity in Escherichia coli WP2uvrA in absence of S9 fraction by Ames test; format: toxicity, organism-based
[25] = test system: Salmonella typhimurium; experiment: Mutagenicity in Salmonella typhimurium TA1535 in presence of S9 fraction by Ames test; format: toxicity, organism-based; details: salmonella enterica subsp. enterica serovar typhimurium
[26] = Oral bioavailability in Beagle dog at 5.3 mg/kg; format: ADME, organism-based, Canis lupus familiaris; details: in vivo; summary of the method: as §1
[27] = Volume of distribution at steady state in C57BL/6J mouse at 2.2 mg/kg, iv or 2.7 mg/kg, po; format: ADME, organism-based; details: in vivo, read-out: Vdss; summary of the method: as §3
[28] = test system: Mus musculus; experiment: In vivo inhibition of DGAT1 in corn oil-induced Swiss albino mouse hypertriglyceridemia model assessed as reduction in plasma triglyceride level at 3 mg/kg, po pretreated for 30 mins followed by coil oil challenge measured after 2.5 hrs relative to control; format: functional; summary of the method: as §2
[29] = Half life in C57BL/6J mouse at 2.2 mg/kg, iv; format: ADME, organism-based; details: in vivo; summary of the method: as §1
[30] = Oral bioavailability in C57BL/6J mouse at 2.7 mg/kg; format: ADME, organism-based; details: in vivo; summary of the method: as §1
[31] = test system: Mus musculus; experiment: In vivo inhibition of DGAT1 in corn oil-induced Swiss albino mouse hypertriglyceridemia model assessed as reduction in plasma triglyceride level at 10 mg/kg, po pretreated for 30 mins followed by coil oil challenge measured after 2.5 hrs relative to control; format: functional; summary of the method: as §2

inhibition [1]: 27% | solubility kinetic at 18 h [2]: 88 µg/mL (≈ 172 µM)
SMILES: CC[C@]1(CC(=O)O)CCc2cc(-c3ccc(NC(=O)Nc4cccc(C(F)(F)F)c4)cc3)ccc2C1=O

solubility kinetic at 18 h [2]: 38 µg/mL (≈ 82.5 µM)
SMILES: CCC1(CC(=O)O)CCc2cc(-c3ccc(NC(=O)Nc4cccc(F)c4)cc3)ccc2C1=O (stereo not drawn)

solubility kinetic at 18 h [2]: 26 µg/mL (≈ 50.9 µM)
SMILES: CCC1(CC(=O)O)CCc2cc(-c3ccc(NC(=O)Nc4ccccc4C(F)(F)F)cc3)ccc2C1=O (stereo not drawn)

inhibition [1]: 83% | solubility kinetic at 18 h [2]: 5 µg/mL (≈ 10.5 µM)
SMILES: CC[C@@]1(CC(=O)O)CCc2cc(-c3ccc(NC(=O)Nc4ccc(Cl)cc4)cc3)ccc2C1=O

solubility kinetic at 18 h [2]: 151 µg/mL (≈ 277 µM) | bioavailability [3]: 23%
SMILES: CC[C@@]1(CC(=O)O)CCc2cc(-c3ccc(NC(=O)Nc4cccc(C(F)(F)F)c4)cc3Cl)ccc2C1=O

solubility kinetic at 18 h [2]: 72 µg/mL (≈ 145 µM)
SMILES: CC1(CC(=O)O)CCc2cc(-c3ccc(NC(=O)Nc4cccc(C(F)(F)F)c4)cc3)ccc2C1=O (stereo not drawn)

SMILES: Nc1ncnc2c1C(=O)N(c1ccc([C@H]3CC[C@H](CC(=O)O)CC3)cc1)CCO2 [PF-04620110]
inhibition in vivo at 0.3 mg/kg [4]: 94%

clearance [7]: 42.3 mL/min/kg | half-life [11]: 3.9 h | clearance [14]: 6.3 mL/min/kg | half-life [15]: 4.6 h | inhibition [1]: 75% | Vd [17]: 1 L/kg | clearance [21]: 4.6 mL/min/kg | Vd [22]: 0.6 L/kg | solubility kinetic at 18 h [2]: 78 µg/mL (≈ 153 µM) | bioavailability [26]: 149% | Vd [27]: 2.4 L/kg | bioavailability [3]: 87% | half-life [29]: 2.6 h | bioavailability [30]: 54%
SMILES: CC[C@@]1(CC(=O)O)CCc2cc(-c3ccc(NC(=O)Nc4cccc(C(F)(F)F)c4)cc3)ccc2C1=O
ED50 [5]: 0.23 mg/kg | Activity [6]: Non-Toxic | Activity [8]: Non-Toxic | Activity [9]: Non-Toxic | Activity [10]: Non-Toxic | Activity [12]: Non-Toxic | inhibition in vivo at 1 mg/kg [13]: 71% | inhibition in vivo at 0.1 mg/kg [16]: 33% | inhibition in vivo at 0.03 mg/kg [18]: 19% | Activity [19]: Non-Toxic | Activity [20]: Non-Toxic | Activity [23]: Non-Toxic | Activity [24]: Non-Toxic | Activity [25]: Non-Toxic | inhibition in vivo at 0.3 mg/kg [4]: 60% | inhibition in vivo at 3 mg/kg [28]: 91% | inhibition in vivo at 10 mg/kg [31]: 99%

solubility kinetic at 18 h [2]: 58 µg/mL (≈ 140 µM)
SMILES: O=C(O)CC1CCc2cc(-c3ccc(NC(=O)Nc4ccccc4)cc3)ccc2C1=O (stereo not drawn)

inhibition [1]: 62% | solubility kinetic at 18 h [2]: 39 µg/mL (≈ 76.4 µM)
SMILES: CCC1(CC(=O)O)CCc2cc(-c3ccc(NC(=O)Nc4cccc(C(F)(F)F)c4)cc3)ccc2C1=O (racemic)

solubility kinetic at 18 h [2]: 13 µg/mL (≈ 29.1 µM)
SMILES: CC1(CC(=O)O)CCc2cc(-c3ccc(NC(=O)Nc4cccc(F)c4)cc3)ccc2C1=O (stereo not drawn)

solubility kinetic at 18 h [2]: 6 µg/mL (≈ 12.7 µM)
SMILES: CCC1(CC(=O)O)CCc2cc(-c3ccc(NC(=O)Nc4cccc(OC)c4)cc3)ccc2C1=O (stereo not drawn)

solubility kinetic at 18 h [2]: 40 µg/mL (≈ 87.2 µM)
SMILES: COc1cccc(NC(=O)Nc2ccc(-c3ccc4c(c3)CCC(C)(CC(=O)O)C4=O)cc2)c1 (stereo not drawn)

solubility kinetic at 18 h [2]: 46 µg/mL (≈ 90.1 µM)
SMILES: CCC1(CC(=O)O)CCc2cc(-c3ccc(NC(=O)Nc4ccc(C(F)(F)F)cc4)cc3)ccc2C1=O (stereo not drawn)

SMILES: CCC1(CC(=O)O)CCc2cc(-c3ccc(N)cc3)ccc2C1=O (stereo not drawn)
Activity [6]: Toxic | Activity [8]: Toxic | Activity [9]: Toxic | Activity [10]: Toxic | Activity [12]: Toxic | Activity [19]: Toxic | Activity [20]: Toxic | Activity [23]: Toxic | Activity [24]: Toxic | Activity [25]: Toxic
